High-throughput results as filed in PubChem.
This is a sample that favours compounds with a hit; in the whole collection about 2.7% have one here.
Lipid droplet = inhibitors of hepatocyte lipid droplet formation, primary screen, imaging, high-throughput imaging, BODIPY stain; 240,000 tested, 0.4% active; AID 1656, 2009; inhibition, % at 6.5 µM; AML12 mouse hepatocytes, oleate lipid droplets;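 active means lipid droplet intensity inhibited by at least 50%, with more than 500 cells counted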
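System: AML12 hepatocytes (mouse). Probe or stimulus: oleic acid at 100 µM to induce lipid droplet formation. Times: overnight treatment with compound plus oleate. Detection: Image-based BODIPY and DAPI two-channel analysis. Evaluation: percent inhibition of filter-corrected integrated lipid droplet intensity per well.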
HTR2A ag = mouse Htr2a agonists via beta-arrestin recruitment, primary screen, cell-based, luminescence | 360,000 tested, 0.66% active | CHO-K1 mHTR2A beta-arrestin complementation; percent of 30 µM serotonin response | activation, % at 7.6 µM | AID 624169, 2012;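 active means activation above a run cutoff, the mean activation of all tested compounds plus 3 SD, cut at about 14% in these data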;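 further: 0% = plate median of compound wells and 100% = 30 µM serotonin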
Target sequence (P35363 whole entry, looked up): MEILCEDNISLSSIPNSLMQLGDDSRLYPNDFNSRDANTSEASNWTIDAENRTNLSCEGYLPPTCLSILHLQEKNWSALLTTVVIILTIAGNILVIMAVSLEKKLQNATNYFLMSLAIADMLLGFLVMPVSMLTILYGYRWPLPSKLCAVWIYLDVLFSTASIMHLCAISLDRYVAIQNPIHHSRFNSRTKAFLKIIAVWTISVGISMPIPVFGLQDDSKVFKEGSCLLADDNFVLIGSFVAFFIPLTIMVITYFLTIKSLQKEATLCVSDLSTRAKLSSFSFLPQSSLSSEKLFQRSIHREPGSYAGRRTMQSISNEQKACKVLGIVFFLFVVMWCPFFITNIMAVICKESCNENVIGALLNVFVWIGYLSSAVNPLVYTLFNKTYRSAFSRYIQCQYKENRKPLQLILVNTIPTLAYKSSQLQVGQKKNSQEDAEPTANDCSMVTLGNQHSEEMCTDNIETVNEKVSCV
MC4R ag barr = MC4R agonists recruiting beta-arrestin, primary screen, cell-based, luminescence, agonist arm of biased-ligand search. 360,000 tested, 0.98% active. U2OS MC4R beta-arrestin complementation; percent of melanotan II response, DMSO zero. activation, % at 8.9 µM. Melanocortin receptor 4 (Homo sapiens), P32245;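 active means activation above a per-plate cutoff, the mean activation of sample wells on that plate plus 3 SD, cut at about 8% in these data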
MC4R antag cAMP = MC4R antagonists of cAMP signaling, primary screen, cell-based, TR-FRET, antagonist arm of biased-ligand search. Melanocortin receptor 4 (Homo sapiens), P32245. inhibition, % at 6.5 µM. 360,000 tested, 0.48% active. MC4R-expressing cells, MTII-stimulated cAMP, LANCE TR-FRET;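 active means inhibition above its plate's cutoff, the mean of tested wells on that plate plus 3 SD, cut at about 29% in these data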;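 further: 0% = Melanotan II alone and 100% = Melanotan II plus saturating MCL0020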
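System – human MC4R-expressing U2OS cells · Also added – Melanotan II · Dosing – one concentration, 6.5 µM nominal · Timing – 30-min compound, 1-h challenge, 1-h detection, room temperature · Measured by – Eu-cAMP/anti-cAMP TR-FRET, emission 671 nm · Replicates – singlicate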
PREPL inh = PREPL enzyme inhibitors, primary screen, biochemical, fluorescence polarization. AID 2751, 2010. inhibition, % at 5.96 µM. Prolyl endopeptidase-like (Homo sapiens), Q4J6C6. 320,000 tested, 0.68% active. recombinant PREPL, fluorescence polarization activity-based probe; in the data active means inhibition above about 43%;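 further: 0% = enzyme with DMSO and 100% = wells lacking enzyme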
NTR1 agonist = agonists of human NTR1, primary screen, imaging, U2OS cells, beta-arrestin-GFP, high content. Neurotensin receptor type 1 (Homo sapiens), P30989. NTR1-U2OS beta-arrestin-GFP spot imaging, agonist mode. activation, % at 20 µM. 330,000 tested, 0.17% active. AID 493036, 2011;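 active means activation at or above 40% of the spot to cytoplasm intensity ratio, with at least 20 cells analyzed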;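 further: 0% = DMSO without peptide and 100% = 100 nM NTR1 peptide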
MC4R barr ag = MC4R beta-arrestin agonists, retest, confirmation, cell-based, luminescence, U2OS; shares compounds with MC4R ag barr; U2OS MC4R beta-arrestin recruitment; scaled DMSO 0%, Melanotan II 100%; activation, % at 8.9 µM; 2,400 tested, 31% active; AID 602192, 2012;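 active means mean activation across replicates above the hit cutoff set in the earlier primary screen, cut at about 8% in these data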
MOR-DOR barr ag = agonists of MOR-DOR heterodimerization, counter-screen for MC4R biased agonist project, cell-based, luminescence. shares compounds with MC4R ag barr. U2OS PathHunter beta-arrestin, beta-gal luminescence; percent of deltorphin B response, DMSO zero. activation, % at 9.2 µM. 2,400 tested, 5.8% active. AID 602194, 2012;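 active means mean activation across replicates exceeds the hit threshold derived in the earlier primary screen, cut at about 18% in these data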;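 further: 100% = deltorphin B at 0.9 µM final and 0% = DMSO alone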
An asterisk follows results filed as active; . = not tested or not shown.

SMILES | Lipid droplet | HTR2A ag | MC4R ag barr | MC4R antag cAMP | PREPL inh | NTR1 agonist | MC4R barr ag | MOR-DOR barr ag
COc1ccc(CCN2CC(C(=O)NCCN3CCCC3=O)CCC2=O)cc1 (stereo unspecified) | 0 | -4 | 0 | 19 | 1 | 2 | . | .
O=C(NC(=S)Nc1ccc2c(c1)OCO2)c1ccc(Cl)cc1 | -5 | 4 | 11* | -6 | 1 | 5 | 1 | 3
Cc1ccc(NC(=O)[C@H](C)NC(=O)C2CCN(C(=O)[C@@H](N)CC(C)C)CC2)cc1 | 4 | 0 | 1 | 3 | 4 | -1 | . | .
OC1(C#Cc2c(-c3ccsc3)oc3ccc(N4CCOCC4)cc23)CCCCC1 | . | 2 | 13* | 19 | 7 | 18 | 8 | 5
COc1ccc(NC(=O)c2cc([N+](=O)[O-])ccc2NC(=O)CNCc2ccccn2)c(OC)c1 | -27 | -4 | 13* | 2 | 18 | -2 | 13* | 6
CC1(C(=O)NS(=O)(=O)c2ccc3c(c2)CCO3)CCN1C(=O)c1ccccc1CCc1ccccc1 (stereo unspecified) | . | 0 | 0 | 6 | . | . | . | .
CC1(C(=O)NS(=O)(=O)c2cccs2)CCN1C(=O)Cc1ccc(Cl)cc1Cl (stereo unspecified) | . | 3 | 0 | -1 | . | . | . | .
O=C(Cn1nc(-c2ccccc2)ccc1=O)Nc1ccc(NC(=O)c2ccccn2)cc1 | -2 | -3 | 14* | 9 | 8 | -1 | 22* | 22*
COc1cccc(C(=O)Nc2ccc(NC(=O)c3cc4ccccc4o3)c(OC)c2)c1 | . | -3 | 10* | -2 | 4 | 0 | 6 | 11
Cc1cc(C)nc(SCc2nnc(SCC(=O)Nc3ccc(Cl)c(C(F)(F)F)c3)o2)n1 | 1 | 2 | 11* | 10 | 17 | 1 | 7 | 9
COc1ccc(C(=O)NC(=S)Nc2ccc3c4c(cccc24)CC3)cc1OC | 1 | 7 | 13* | -4 | 3 | 8 | 7 | 2
COc1ccc(Cn2cc(CN3CC(N4CCCC4)CS3(=O)=O)nn2)cc1 (stereo unspecified) | . | 1 | . | . | . | . | . | .
O=C(CSc1nc(Cc2ccccc2)nc2ccccc12)Nc1ccc2c(c1)OCCO2 | . | -1 | 14* | -1 | -11 | 8 | 1 | 3
CC(C)C(=O)N1CCC1(C)C(=O)NCc1cc(Cl)ccc1F (stereo unspecified) | . | 0 | -2 | 1 | . | . | . | .
COc1cc(C(=O)Oc2ccccc2OC(=O)c2cc(OC)c(OC)c(OC)c2)cc(OC)c1OC | . | 3 | 0 | 15 | . | . | . | .
CC(=O)NC1(C(F)(F)F)C(=O)Nc2c1c(=O)[nH]c(=O)n2CCc1ccccc1 (stereo unspecified) | -5 | 6 | 3 | -4 | -4 | -2 | . | .
Cc1ccc(OCCn2c(C)c(/C=N/n3cnnc3)c3ccccc32)cc1 | . | -8 | 16* | -1 | 19 | 3 | 4 | 6
Cc1ccc(-c2csc3nc4c5ccccc5c(NCCCN(C)C)nn4c(=O)c23)cc1 | 4 | -7 | 13* | 0 | -12 | 8 | 33* | 9
CCOc1ccc(-n2c(SCC(=O)Nc3ccc(Br)cc3)nc3n[nH]c(C)c3c2=N)cc1 | -93 | -3 | 17* | 2 | 4 | 2 | 4 | 9
Cc1[nH]n(-c2ccccc2)c(=O)c1C=NC1CCCCC1 | 5 | 2 | -2 | -9 | 1 | 4 | . | .
O=C(c1ccc(S(=O)(=O)c2ccccc2)cc1)N1CCc2ccccc2C1 | 21 | 0 | -2 | 3 | -3 | -1 | . | .
COc1ccc(-n2nc(C(=O)NCC(=O)Nc3ccccn3)c3ccccc3c2=O)cc1Cl | . | 4 | 15* | -3 | . | 3 | 24* | 9
CCSc1nnc(NC(=O)c2cccc3ccccc23)s1 | -7 | -4 | 14* | 4 | -1 | 1 | 6 | 4
COc1cc(OC)cc(C(=O)NC(C(=O)NNC(=O)CN(C)S(=O)(=O)c2ccc(C)cc2)C(C)C)c1 (stereo unspecified) | . | 13 | -2 | 3 | . | . | . | .
Cc1ccc(NC(=O)CN(C)C(=O)c2sc3cc(Cl)ccc3c2Cl)cc1 | . | 8 | 10* | 1 | -17 | 1 | 2 | 6
SMILES | Lipid droplet | HTR2A ag | MC4R ag barr | MC4R antag cAMP | PREPL inh | NTR1 agonist | MC4R barr ag | MOR-DOR barr ag
Cc1nc2cc3nc(C(F)(F)F)[nH]c3cc2[nH]1 | . | 3 | -2 | -9 | 4 | 0 | . | .
Cc1ccc(NS(=O)(=O)c2ccc3c(c2)OCCCO3)cc1S(=O)(=O)N1CCOCC1 | . | 4 | 1 | 11 | 6 | 1 | . | .
Cc1ccc(C(=O)NNC(=O)Cc2nc3nc(C)cc(C)n3n2)cc1 | 10 | 6 | 0 | 2 | 18 | 3 | . | .
Cc1nn(CC(=O)NCc2cccc3ccccc23)c(=O)c2ccccc12 | . | -2 | 19* | -4 | 11 | 0 | 4 | 4
COc1ccc(C(=O)/C=C/c2ccc(O)cc2)c(O)c1C/C=C(\C)CCC=C(C)C | . | -1 | 1 | -2 | 14 | 23 | . | .
COc1ccc(-c2nc(NC(=O)c3n[nH]c(=O)c4ccccc34)sc2C)cc1 | 0 | -3 | 14* | 5 | 20 | 6 | 6 | 4
O=C(Nc1ccccc1C(F)(F)F)NC1(C(=O)N2CCOCC2)CCCCC1 | . | 3 | 0 | 5 | . | . | . | .
O=C(Nc1cc(F)cc(F)c1)c1ccc(NCCc2ccccc2)c([N+](=O)[O-])c1 | -5 | -6 | 10* | -4 | -6 | 0 | -1 | 5
O=C(Nc1cccc(-c2nc3cccnc3s2)c1)C1c2ccccc2Oc2ccccc21 | 0 | 5 | 10* | 2 | . | -1 | 3 | 8
COc1cc(C(F)(F)F)nc2ccc(C#CCOC(=O)Nc3ccccc3)cc12 | -8 | 2 | 14* | 6 | -1 | 4 | 6 | 6
Cc1cccc(NC(=O)c2sc3nc(-c4ccc(F)cc4)cn3c2C)n1 | . | -1 | 12* | 14 | 10 | 3 | 7 | 5
O=C1Nc2ccccc2-c2nnnn2C1N1CCCC1 (stereo unspecified) | . | -12 | . | . | . | . | . | .
